In data set [1] the target is T1, Muscarinic acetylcholine receptor M1 (Homo sapiens) (UniProt P11229).
T1 sequence (whole entry): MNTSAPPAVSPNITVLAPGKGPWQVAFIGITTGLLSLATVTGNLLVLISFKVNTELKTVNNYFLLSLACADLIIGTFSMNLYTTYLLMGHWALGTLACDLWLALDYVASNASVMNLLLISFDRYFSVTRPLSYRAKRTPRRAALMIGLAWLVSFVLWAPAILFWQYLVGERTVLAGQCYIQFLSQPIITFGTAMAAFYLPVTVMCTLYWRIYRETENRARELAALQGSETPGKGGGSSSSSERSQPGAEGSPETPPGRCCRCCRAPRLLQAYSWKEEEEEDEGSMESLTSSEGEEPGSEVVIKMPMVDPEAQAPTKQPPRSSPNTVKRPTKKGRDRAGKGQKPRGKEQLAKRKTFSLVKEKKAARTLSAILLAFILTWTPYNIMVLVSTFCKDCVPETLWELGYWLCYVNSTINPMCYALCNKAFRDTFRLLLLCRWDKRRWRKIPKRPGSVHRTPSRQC
The data set can be described thus: Agonist activity at human muscarinic M1 receptor expressed in CHO cells assessed as inflection point for increase of EC20 of acetylcholine-induced calcium mobilization by FLIPR assay. The class given is functional, cell-based. The method in brief: (§1)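 Potency given as inflection point (IP); percent max is the response to compound plus EC20 acetylcholine relative to the maximal acetylcholine effect. Values averaged from at least two experiments; interassay variability ±30% for IP.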
(A change in cytosolic calcium serves as a functional read-out for many receptors and channels.)

Data set [2] addresses T1, Muscarinic acetylcholine receptor M1 (Homo sapiens). The data set can be described thus: Agonist activity at human muscarinic M1 receptor expressed in CHO cells assessed as increase in EC20 of concentration acetylcholine-induced calcium mobilization by FLIPR assay relative to acetylcholine. The class given is functional, cell-based. The method in brief:
as §1

Data set [3] in a line: Apparent permeability of the compound. The following applies: not told.
In another data set the test system is Plasma. The data set can be described thus: Drug levell in Sprague-Dawley rat plasma at 10 mg/kg, po. The note with it: read-out: Cp, in vivo.
A further data set concerns Brain. The data set can be described thus: Drug level in Sprague-Dawley rat brain at 10 mg/kg, po. The note with it: read-out: Drug uptake, in vivo.
In the next data set the test system is Cerebrospinal fluid. The data set can be described thus: Drug level in Sprague-Dawley rat CSF at 10 mg/kg, po. The note with it: read-out: Drug uptake, in vivo.
The nature of data set [4]: Ratio of drug levell in brain to plasma in Sprague-Dawley rat at 10 mg/kg, po.
In a further data set the test system is Mus musculus. The data set can be described thus: Inhibition of scopolamine-induced memory impairment in ip dosed mouse relative to control. The class given is functional, organism-based. The method in brief:
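Mouse contextual fear conditioning (episodic memory model): scopolamine given before exposure to a novel environment to block the new association. Test compound dosed ip at three doses; reversal judged against scopolamine-alone mice. Plasma levels sampled at the 3 mpk dose.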

Calls of active or inactive are those of the source. No cut-off for these calls is given here.

The record followed here is ChEMBL document CHEMBL1156223, “Hydroxy cycloalkyl fused pyridone carboxylic acid M(1) positive allosteric modulators” (Bioorg Med Chem Lett, 2010).

On to `O=C(O)c1cn(Cc2ccc(-c3ccccc3)cc2)c2c(c1=O)CCCC2`, for which the results for the Activity in data set [1] and in data set [2] were 751 nM and 91%, respectively.
Taken in the same sequence, the figures for `O=C(O)c1cn(Cc2ccc(-c3ccccc3)cc2)c2c(c1=O)C(=O)CCC2` were 800 nM and 94%.
As to `O=C(O)c1cn(Cc2ccc(-n3ccnc3)cc2)c2c(c1=O)C(O)CCC2` (stereo not drawn), the Activity in data set [1] amounted to 2500 nM.
For the compound `O=C(O)c1cn(Cc2ccc(-c3ccccc3)cc2)c2ccccc2c1=O`, the Activity in data set [1] came to 212 nM; in data set [2], 92%.
Turning to `O=C(O)c1cn(Cc2ccc(-c3ccc(Cl)cc3)cc2)c2c(c1=O)C(O)CCC2` (stereo not drawn), the Activity in data set [1] amounted to 340 nM.
As for `O=C(O)c1cn(Cc2ccc(-c3ccc(F)cc3)cn2)c2c(c1=O)C(O)CCC2` (stereo not drawn), the Activity in data set [1] was found to be 1100 nM.
Consider `COc1ccc(-c2ccc(Cn3cc(C(=O)O)c(=O)c4c3CCCC4O)cc2)cn1` (stereo not drawn), for which the Activity in data set [1] is 320 nM.
For the compound `O=C(O)c1cn(Cc2ccc(-c3ccsc3)cc2)c2c(c1=O)C(O)CCC2` (stereo not drawn), in data set [1], the Activity came to 2640 nM.
Consider `O=C(O)c1cn(Cc2ccc(-c3ccoc3)cc2)c2c(c1=O)C(O)CCC2` (stereo not drawn), for which the Activity in data set [1] turned out to be 750 nM.
For the compound `COC1CCCc2c1c(=O)c(C(=O)O)cn2Cc1ccc(-c2ccccc2)cc1` (stereo not drawn), the Activity in data set [1] is 1100 nM; in data set [2] it was 90%.
As to `Nc1ccc(-c2ccc(Cn3cc(C(=O)O)c(=O)c4c3CCCC4O)cc2)cn1` (stereo not drawn), the Activity in data set [1] is 2420 nM.
The same measure, in the same setting: then `O=C(O)c1cn(Cc2ccc(-c3cccc(Cl)c3)cc2)c2c(c1=O)C(O)CCC2` (stereo not drawn), with 340 nM.
Take `O=C(O)c1cn(Cc2ccc(-c3ccccc3)cc2)c2c(c1=O)CCCC2=O`: the Activity is 4890 nM in data set [1] and 70% in data set [2].
As to `O=C(O)c1cn(Cc2ccc(-n3cccn3)cc2)c2c(c1=O)C(O)CCC2` (stereo not drawn), in data set [1], the Activity amounted to 1370 nM.
In the case of `COc1ccc(-c2ccc(Cn3cc(C(=O)O)c(=O)c4c3CCCC4O)cc2)cc1` (stereo not drawn), the Activity in data set [1] stood at 1390 nM.
Take `O=C(O)c1cn(Cc2ccc(-c3ccccc3)cc2)c2c(c1=O)CCC2`: the Activity in data set [1] worked out at 810 nM; in data set [2], 99%.
For orientation: Papp means the rate of passage across a membrane or cell layer, normalised by area and donor concentration. What is called Kp is the ratio of the level in a tissue or fluid to that in plasma or blood. `Cn1cc(-c2ccc(Cn3cc(C(=O)O)c(=O)c4c3CCCC4O)cc2)cn1` (stereo not drawn): the Activity in data set [1] worked out at 908 nM. Besides, the Papp in data set [3] was determined as 19 ×10⁻⁶ cm/s. Moreover, the concentration with Plasma worked out at 26700 nM; in the data set on Brain it was 368 nM; in the data set with Cerebrospinal fluid it was 110 nM. Moreover, the Kp in data set [4] came out at 0.01.
On to `O=C(O)c1cn(Cc2ccc(-c3ccc(F)nc3)cc2)c2c(c1=O)C(O)CCC2` (stereo not drawn), for which, in data set [1], the Activity was determined as 14800 nM.
With `COc1ccccc1-c1ccc(Cn2cc(C(=O)O)c(=O)c3c2CCCC3O)cc1` (stereo not drawn), the Activity in data set [1] came to 3100 nM.
Turning to `CN(C)c1ccc(-c2ccc(Cn3cc(C(=O)O)c(=O)c4c3CCCC4O)cc2)cn1` (stereo not drawn), the Activity in data set [1] came out at 1100 nM.
On the same count and under the same terms, then `COc1cccc(-c2ccc(Cn3cc(C(=O)O)c(=O)c4c3CCCC4O)cc2)c1` (stereo not drawn), with 410 nM.
On to `O=C(O)c1cn(Cc2ccc(-c3ccccc3)cc2)c2c(c1=O)CCCC2O` (stereo not drawn), for which the Activity was 8190 nM in data set [1] and 59% in data set [2].
For the compound `Nc1cccc(-c2ccc(Cn3cc(C(=O)O)c(=O)c4c3CCCC4O)nc2)c1` (stereo not drawn), the Activity in data set [1] worked out at 420 nM.
In the case of `O=C(O)c1cn(Cc2ccc(-c3ccccc3Cl)cc2)c2c(c1=O)C(O)CCC2` (stereo not drawn), the Activity in data set [1] amounted to 1400 nM.
Take `O=C(O)c1cn(Cc2ccc(-c3ccccc3)cc2)c2c(c1=O)C(O)CCC2` (stereo not drawn): the Activity in data set [2] worked out at 99%. The inhibition result in the data set on Mus musculus is “Active”.
